Assay results: ChEMBL document CHEMBL1275484, “Rifampin and rifaximin resistance in clinical isolates of Clostridium difficile” (Antimicrob Agents Chemother, 2008)
Converted amounts (≈) assume the structure as drawn.

What was measured:
Assay type in all cases: functional
Clostridioides difficile [1] = assay: Antimicrobial activity against Clostridium difficile isolate 23 by Etest
Outline: (§1)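 Rifampin MIC by Etest strip on brucella blood agar, run per the strip maker's instructions. Isolates were HindIII REA-typed clinical C. difficile.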

Clostridioides difficile [2] = assay: Antimicrobial activity against Clostridium difficile isolate 75 by agar dilution method
Outline: (§2)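 CLSI reference agar dilution for anaerobes, with endpoints read per guideline M11-A7. Rifaximin was dissolved in methanol, diluted in 0.1 M phosphate buffer pH 7.4 with 0.45% SDS, and tested at 0.0009–256 μg/ml. Rifampin was dissolved in methanol, diluted in water, and tested at 0.00001–256 μg/ml. Control strain: C. difficile ATCC […]. Isolates were typed by HindIII REA.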

Clostridioides difficile [3] = assay: Antimicrobial activity against Clostridium difficile isolate 53 by Etest
Outline: (§3)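 Rifampin Etest strips were run on brucella blood agar following the manufacturer's instructions to give an MIC. Clinical isolates were typed by HindIII REA.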

Clostridioides difficile [4] = assay: Antimicrobial activity against Clostridium difficile isolate 74 by agar dilution method; outline: as §2
Clostridioides difficile [5] = assay: Antimicrobial activity against Clostridium difficile isolate 36 by agar dilution method
Outline: (§4)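 MIC by CLSI reference agar dilution for anaerobes, with endpoints read per M11-A7 and C. difficile […] as control. Rifaximin was dissolved in methanol, diluted in 0.1 M phosphate buffer pH 7.4 plus 0.45% SDS, and tested at 0.0009–256 μg/ml. Rifampin was dissolved in methanol, diluted in water, and tested at 0.00001–256 μg/ml.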

Clostridioides difficile [6] = assay: Antimicrobial activity against rifaximin-resistant Clostridium difficile isolate 22 expressing RpoB H502N and R505K mutants by agar dilution method
Outline: as §4, with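 “MICs were found” for “MIC”, “by the” for “by”, “dilution method” for “dilution”, “with” for “plus”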

Clostridioides difficile [7] = assay: Antimicrobial activity against Clostridium difficile isolate 29 by Etest; outline: as §1
Clostridioides difficile [8] = assay: Antimicrobial activity against Clostridium difficile isolate 42 by Etest; outline: as §3
Clostridioides difficile [9] = assay: Antimicrobial activity against rifaximin-resistant Clostridium difficile isolate 24 expressing RpoB H502N and R505K mutants by agar dilution method
Outline: as §4, with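 “MICs were found” for “MIC”, “by the” for “by”, “dilution method” for “dilution”, “with” for “plus”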

For CO[C@H]1/C=C/O[C@@]2(C)Oc3c(C)c(O)c4c(O)c(c(/C=N/N5CCN(C)CC5)c(O)c4c3C2=O)NC(=O)/C(C)=C\C=C\[C@H](C)[C@H](O)[C@@H](C)[C@@H](O)[C@@H](C)[C@H](OC(C)=O)[C@@H]1C [RIFAMPIN], the MIC (Clostridioides difficile [1]) was < 2 ng/mL, the MIC (Clostridioides difficile [2]) was 0.06 ng/mL (≈ 0.0729 nM) and the MIC (Clostridioides difficile [3]) was < 2 ng/mL. The MIC (Clostridioides difficile [4]) was 0.06 ng/mL (≈ 0.0729 nM), the MIC (Clostridioides difficile [5]) was 0.9 ng/mL (≈ 1.09 nM) and the MIC (Clostridioides difficile [6]) was > 256000 ng/mL. For the same molecule, the MIC (Clostridioides difficile [7]) was < 2 ng/mL, the MIC (Clostridioides difficile [8]) was < 2 ng/mL and the MIC (Clostridioides difficile [9]) was > 256000 ng/mL.
